Measured values from ChEMBL document CHEMBL1154044, “5-Nitro-2-furyl derivative actives against Trypanosoma cruzi: preliminary in vivo studies” (Eur J Med Chem, 2009).
Calls of active or inactive are those of the source. The calls are words filed in the database; no cut-off is given here.

Legend:
[1] = system: Mus musculus; experiment: Toxicity in CD1 mouse kidney at 300 mg/kg, ip after 3 days by histological study; format: organism-based; parameters: dose 300 mg/kg, route intraperitoneal; conditions: in vivo, 72 h
How it was run: (§1)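 Healthy female CD1 mice (20–22 g), 5–7 per group, given a single oral (intragastric) or i.p. dose in saline:Tween 80 (4:1) vehicle. Sacrificed on day 3 after ether anaesthesia. Organs fixed in 10% aqueous formalin for histology. Scored against untreated animals from no change to +++ (many changes).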

[2] = system: Mus musculus; experiment: Toxicity in CD1 mouse intestine at 300 mg/kg, ip after 3 days by histological study; format: organism-based; parameters: dose 300 mg/kg, route intraperitoneal; conditions: in vivo, 72 h; how it was run: as §1
[3] = system: Trypanosoma cruzi; experiment: Antitrypanosomal activity against Trypanosoma cruzi infected in po dosed CD1 mouse assessed as prevention of amastigote nest in heart administered daily for 14 days measured on day 45; format: functional, organism-based
How it was run: (§2)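 T. cruzi, a Uruguayan patient isolate, was inoculated intradermally into 2-month-old female CD1 mice (20–22 g). Dosing began on day 15 after parasitaemia was observed. Drugs were suspended in saline:Tween 80 (4:1) and given by intragastric syringe once daily for 14 days, with untreated controls. On day 45 after treatment start, heart and muscle sections were scored by two independent observers for amastigotes and inflammatory infiltrates. Groups had 5–7 mice.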

[4] = system: Mus musculus; experiment: Toxicity in CD1 mouse intestine at 450 mg/kg, po after 3 days by histological study; format: organism-based; parameters: dose 450 mg/kg, route oral; conditions: in vivo, 72 h; how it was run: as §1
[5] = system: Mus musculus; experiment: Toxicity in CD1 mouse assessed as haemoglobin level at 300 mg/kg, ip after 3 days; format: organism-based; parameters: dose 300 mg/kg, route intraperitoneal; conditions: in vivo, 72 h
How it was run: (§3)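 Healthy female CD1 mice (5–7 per group) received a single oral dose of 450 mg/kg or an i.p. dose of 300 mg/kg, with vehicle controls. On day 3 they were sacrificed under ether anaesthesia. Blood was drawn from the subclavian artery and kept at 0 °C in EDTA or heparin. Leukocytes, haemoglobin, haematocrit, GPT and GOT were measured within 24 h and compared with normal ranges.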

[6] = system: Mus musculus; experiment: Toxicity in CD1 mouse assessed as increase in weight respect to day zero at 450 mg/kg, po after 3 days; conditions: in vivo, 72 h
[7] = system: Mus musculus; experiment: Toxicity in CD1 mouse assessed as glutamic-oxalacetate transaminase level at 450 mg/kg, po after 3 days; format: organism-based; parameters: dose 450 mg/kg, route oral; conditions: in vivo, 72 h; how it was run: as §3
[8] = system: Mus musculus; experiment: Toxicity in CD1 mouse assessed as leukocyte level at 450 mg/kg, po after 3 days; format: organism-based; parameters: dose 450 mg/kg, route oral; conditions: in vivo, 72 h; how it was run: as §3
[9] = system: Trypanosoma cruzi; experiment: Antitrypanosomal activity against Trypanosoma cruzi infected in po dosed CD1 mouse assessed as prevention of amastigote nest in smooth muscle administered daily for 14 days measured on day 45; format: functional, organism-based; conditions: Muscle tissue; how it was run: as §2
[10] = system: Mus musculus; experiment: Toxicity in CD1 mouse assessed as glutamic-oxalacetate transaminase level at 300 mg/kg, ip after 3 days; format: organism-based; parameters: dose 300 mg/kg, route intraperitoneal; conditions: in vivo, 72 h; how it was run: as §3
[11] = system: Mus musculus; experiment: Toxicity in CD1 mouse assessed as survival at 300 mg/kg, ip after 3 days; format: organism-based; parameters: dose 300 mg/kg, route intraperitoneal; conditions: in vivo, 72 h
How it was run: (§4)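 Healthy 2-month-old female CD1 mice (20–22 g), groups of 5–7, given one oral dose by intragastric syringe or one i.p. injection. Compound suspended in saline:Tween 80 (4:1) with sonication just before dosing; vehicle-treated controls included. Weighed and observed daily over 3 days for skin, physical aspect, activity and faeces; survival recorded at day 3.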

[12] = system: Trypanosoma cruzi; experiment: Antitrypanosomal activity against Trypanosoma cruzi infected in po dosed CD1 mouse assessed as prevention of inflammatory infiltrates in heart administered daily for 14 days measured on day 45; format: functional, organism-based; how it was run: as §2
[13] = system: Mus musculus; experiment: Toxicity in CD1 mouse assessed as leukocyte level at 300 mg/kg, ip after 3 days; format: organism-based; parameters: dose 300 mg/kg, route intraperitoneal; conditions: in vivo, 72 h; how it was run: as §3
[14] = system: Mus musculus; experiment: Toxicity in CD1 mouse liver at 450 mg/kg, po after 3 days by histological study; format: organism-based; parameters: dose 450 mg/kg, route oral; conditions: in vivo, 72 h; how it was run: as §1
[15] = system: Mus musculus; experiment: Toxicity in CD1 mouse assessed as increase in weight respect to day zero at 300 mg/kg, ip after 3 days; format: organism-based; parameters: dose 300 mg/kg, route intraperitoneal; conditions: in vivo, 72 h
How it was run: (§5)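 Healthy 2-month-old female CD1 mice (20–22 g, 5–7 per group) received one dose. Oral doses of 450 or 300 mg/kg were given by intragastric syringe; i.p. doses of 300 or 150 mg/kg by injection. Drugs were suspended in saline:Tween 80 (4:1), and a vehicle-only control was included. Mice were weighed and observed daily for 3 days. Weight change is expressed as percent relative to day zero.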

[16] = system: Mus musculus; experiment: Toxicity in CD1 mouse assessed as glutamic-pyruvate transaminase level at 300 mg/kg, ip after 3 days; format: organism-based; parameters: dose 300 mg/kg, route intraperitoneal; conditions: in vivo, 72 h; how it was run: as §3
[17] = system: Mus musculus; experiment: Toxicity in CD1 mouse assessed as haemoglobin level at 450 mg/kg, po after 3 days; format: organism-based; parameters: dose 450 mg/kg, route oral; conditions: in vivo, 72 h; how it was run: as §3
[18] = system: Trypanosoma cruzi; experiment: Antitrypanosomal activity against Trypanosoma cruzi infected in po dosed CD1 mouse assessed as prevention of inflammatory infiltrates in smooth muscle administered daily for 14 days measured on day 45; format: functional, organism-based; conditions: Muscle tissue; how it was run: as §2
[19] = system: Mus musculus; experiment: Toxicity in CD1 mouse assessed as glutamic-pyruvate transaminase level at 450 mg/kg, po after 3 days; format: organism-based; parameters: dose 450 mg/kg, route oral; conditions: in vivo, 72 h; how it was run: as §3
[20] = system: Mus musculus; experiment: Toxicity in CD1 mouse heart at 300 mg/kg, ip after 3 days by histological study; format: organism-based; parameters: dose 300 mg/kg, route intraperitoneal; conditions: in vivo, 72 h; how it was run: as §1
[21] = system: Mus musculus; experiment: Toxicity in CD1 mouse liver at 300 mg/kg, ip after 3 days by histological study; format: organism-based; parameters: dose 300 mg/kg, route intraperitoneal; conditions: in vivo, 72 h; how it was run: as §1
[22] = system: Mus musculus; experiment: Toxicity in CD1 mouse lung at 300 mg/kg, ip after 3 days by histological study; format: organism-based; parameters: dose 300 mg/kg, route intraperitoneal; conditions: in vivo, 72 h; how it was run: as §1
[23] = system: Mus musculus; experiment: Toxicity in CD1 mouse lung at 450 mg/kg, po after 3 days by histological study; format: organism-based; parameters: dose 450 mg/kg, route oral; conditions: in vivo, 72 h; how it was run: as §1
[24] = system: Trypanosoma cruzi; experiment: Growth inhibition of Trypanosoma cruzi Tulahuen 2 epimastigote at 5 uM after 5 days; format: functional; conditions: Trypanosoma cruzi, Tulahuen 2, 120 h; read-out: GI
[25] = system: Mus musculus; experiment: Toxicity in CD1 mouse assessed as survival at 450 mg/kg, po after 3 days; format: organism-based; parameters: dose 450 mg/kg, route oral; conditions: in vivo, 72 h; how it was run: as §4
[26] = system: Mus musculus; experiment: Toxicity in CD1 mouse kidney at 450 mg/kg, po after 3 days by histological study; format: organism-based; parameters: dose 450 mg/kg, route oral; conditions: in vivo, 72 h; how it was run: as §1
[27] = system: Mus musculus; experiment: Toxicity in CD1 mouse brain at 450 mg/kg, po after 3 days by histological study; format: organism-based; parameters: dose 450 mg/kg, route oral; conditions: in vivo, 72 h; how it was run: as §1
[28] = system: Mus musculus; experiment: Toxicity in CD1 mouse brain at 300 mg/kg, ip after 3 days by histological study; format: organism-based; parameters: dose 300 mg/kg, route intraperitoneal; conditions: in vivo, 72 h; how it was run: as §1
[29] = system: Mus musculus; experiment: Toxicity in CD1 mouse heart at 450 mg/kg, po after 3 days by histological study; format: organism-based; parameters: dose 450 mg/kg, route oral; conditions: in vivo, 72 h; how it was run: as §1
[30] = system: Mus musculus; experiment: Toxicity in CD1 mouse assessed as hematocrite level at 450 mg/kg, po after 3 days; format: organism-based; parameters: dose 450 mg/kg, route oral; conditions: in vivo, 72 h; how it was run: as §3
[31] = system: Mus musculus; experiment: Toxicity in CD1 mouse assessed as decrease in weight respect to day zero at 300 mg/kg, ip after 3 days; format: organism-based; parameters: dose 300 mg/kg, route intraperitoneal; scale not given: the % may be the effect or the level left; conditions: in vivo, 72 h; how it was run: as §5
[32] = system: Mus musculus; experiment: Toxicity in CD1 mouse assessed as hematocrite level at 300 mg/kg, ip after 3 days; format: organism-based; parameters: dose 300 mg/kg, route intraperitoneal; conditions: in vivo, 72 h; how it was run: as §3
[33] = system: Mus musculus; experiment: Toxicity in CD1 mouse assessed as decrease in weight respect to day zero at 300 mg/kg, po after 3 days; format: organism-based; parameters: dose 300 mg/kg, route oral; scale not given: the % may be the effect or the level left; conditions: in vivo, 72 h; how it was run: as §5
[34] = system: Mus musculus; experiment: Toxicity in CD1 mouse assessed as survival at 150 mg/kg, ip after 3 days; format: organism-based; parameters: dose 150 mg/kg, route intraperitoneal; conditions: in vivo, 72 h; how it was run: as §4
[35] = system: Mus musculus; experiment: Toxicity in CD1 mouse assessed as decrease in weight respect to day zero at 450 mg/kg, po after 3 days; format: organism-based; parameters: dose 450 mg/kg, route oral; scale not given: the % may be the effect or the level left; conditions: in vivo, 72 h; how it was run: as §5
[36] = system: Mus musculus; experiment: Toxicity in CD1 mouse assessed as survival at 300 mg/kg, po after 3 days; format: organism-based; parameters: dose 300 mg/kg, route oral; conditions: in vivo, 72 h; how it was run: as §4
[37] = system: Mus musculus; experiment: Toxicity in CD1 mouse assessed as decrease in weight respect to day zero at 150 mg/kg, ip after 3 days; format: organism-based; parameters: dose 150 mg/kg, route intraperitoneal; scale not given: the % may be the effect or the level left; conditions: in vivo, 72 h; how it was run: as §5

Row | SMILES | Activity [1] | Activity [2] | Activity [4] | Activity [5] [g/dL] | Activity [7] [IU/L] | Activity [8] [µL⁻¹] | Activity [10] [IU/L] | Activity [11] | Activity [13] [µL⁻¹] | Activity [14] | Activity [20] | Activity [21] | Activity [22] | Activity [23] | inhibition of growth at 5 µM [24] [%] | Activity [25] | Activity [26] | Activity [27] | Activity [28] | Activity [29] | further results
1 | CCCCCCNC(=O)N/N=C/C=C/c1ccc([N+](=O)[O-])o1 | Toxic | Non-toxic | Non-toxic | 12.8 | 94.1 | 32400 | 109 | Non-toxic | 31700 | Toxic | Non-toxic | Toxic | Non-toxic | Non-toxic | 82 | Non-toxic | Non-toxic | Non-toxic | Non-toxic | Non-toxic | Activity [3]: Active; Activity [6]: 21%; Activity [9]: Active; Activity [12]: Active; Activity [15]: 8%; Activity [16]: 76.2 IU/L; Activity [17]: 16.3 g/dL; Activity [18]: Active; Activity [19]: 29.4 IU/L
2 | CCCCCCOC(=O)N/N=C/c1ccc([N+](=O)[O-])o1 | Non-toxic | Non-toxic | Non-toxic | 12.3 | 192 | 2700 | 140 |  | 4900 | Toxic | Non-toxic | Toxic | Non-toxic | Non-toxic | 93 | Non-toxic | Non-toxic | Non-toxic | Non-toxic | Non-toxic | Activity [30]: 34.4%; Activity [6]: 3%; Activity [31]: 0%; Activity [32]: 38.7%; Activity [16]: 32 IU/L; Activity [17]: 10.6 g/dL; Activity [19]: 34 IU/L
3 | CCCCNC(=O)N/N=C/c1ccc([N+](=O)[O-])o1 | Toxic | Non-toxic | Toxic |  |  |  |  | Toxic |  | Toxic | Non-toxic | Toxic | Non-toxic | Non-toxic | 30 | Non-toxic | Toxic | Non-toxic | Non-toxic | Non-toxic | Activity [3]: Active; Activity [33]: 4%; Activity [34]: Non-toxic; Activity [12]: Active; Activity [35]: 1%; Activity [36]: Non-toxic; Activity [37]: 6%
4 | CC1CS(=O)(=O)CCN1/N=C/c1ccc([N+](=O)[O-])o1 (stereo unspecified) [NIFURTIMOX] | Non-toxic | Non-toxic | Non-toxic | 13.2 | 162 | 6700 | 177 | Non-toxic | 5100 | Toxic | Non-toxic | Toxic | Non-toxic | Non-toxic | 46 | Non-toxic | Toxic | Non-toxic | Non-toxic | Non-toxic | Activity [33]: 0%; Activity [30]: 42.4%; Activity [31]: 3%; Activity [35]: 6%; Activity [32]: 39.3%; Activity [36]: Non-toxic; Activity [16]: 32.5 IU/L; Activity [17]: 13.5 g/dL; Activity [19]: 49 IU/L
